One test concerns MDCK. As to the kind of experiment: Cytotoxicity against MDCK cells after 4 days by MTT assay. The class given is cell-based. The following applies: Canis lupus familiaris, 96 h. In a few lines:
(§1)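 MTT microtiter assay; cells kept at 37 °C, 5% CO2 in DMEM with regular passage. Wells seeded with 3,000 cells each, exposed continuously for four days to varying drug concentrations in triplicate, with a drug-free control. MTT read at end of day 4 to give IC50.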

The nature of test [1]: Inhibition of endonuclease activity of Influenza A virus H1N1 RNA-dependent RNA polymerase expressed in Escherichia coli BL21 using 6FAM-TGGCAATATCAGCTCCACA-MGBNFQ as substrate after 5 to 240 mins by fluorescence assay. Put shortly: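 PA_N (pandemic H1N1 endonuclease, residues 1-204, His-tag removed, SEC-purified). Inhibitor serially diluted, DMSO at most 2.5% (v/v). Ex 488/em 518 read at 5, 120, 240 min at 37 °C. IC50 by nonlinear regression of fluorescence change, mean of triplicates ± SEM.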

The next test has as its system HEK293. As to the kind of experiment: Cytotoxicity against human HEK293 cells after 4 days by MTT assay. As to conditions: HEK293, 96 h. Format: cell-based. In a few lines: as §1
In general terms: Formazan colour is commonly taken as a measure of viable cells.

The source of these data is ChEMBL document CHEMBL2439996, “Phenyl substituted 3-hydroxypyridin-2(1H)-ones: inhibitors of influenza A endonuclease” (Bioorg Med Chem, 2013).

One may read the IC50 as the point on the concentration scale where inhibition reaches its midpoint. Low values mean greater potency in that assay, high ones weaker potency in that assay.

A value given as a limit tells only on which side of the number the result lay.

Turning to `O=c1[nH]ccc(-c2ccc(F)cc2)c1O`, the half-maximal inhibitory concentration (IC50) is over 100 µM in the test on MDCK, over 200 µM in test [1] and over 100 µM with HEK293.
Regarding `O=c1[nH]cc(-c2ccccc2)cc1O`, the figures for the IC50 (in the test on MDCK; in test [1]; in the test with HEK293) were 80 µM, 2.1 µM and at least 28 µM, respectively.
`O=c1[nH]cc(-c2ccc(F)cc2)cc1O`: the IC50 in the test on MDCK is over 100 µM; in test [1], 0.73 µM; in the test on HEK293, over 100 µM.
In the case of `N#Cc1ccc(-c2c[nH]c(=O)c(O)c2)cc1`, the IC50 is over 100 µM in the test on MDCK, 3.83 µM in test [1] and over 100 µM in the test on HEK293.
As for `O=c1[nH]cc(-c2ccc(-c3nnn[nH]3)cc2)cc1O`, the IC50 in the test on MDCK was over 100 µM; in test [1], 0.368 µM; in the test on HEK293 it was 80 µM.
With `O=c1[nH]c(-c2ccccc2)ccc1O`, the 50% inhibitory concentration (IC50) in the test on MDCK is 60 µM; in test [1], 0.87 µM; with HEK293, at least 28 µM.
For `O=c1[nH]c(-c2ccc(F)cc2)ccc1O`, in that order: over 100 µM, 0.43 µM and over 100 µM.
Consider `N#Cc1ccc(-c2ccc(O)c(=O)[nH]2)cc1`, for which the IC50 with MDCK was over 100 µM; in test [1] it was 0.802 µM; with HEK293 it was at least 28 µM.
As to `O=c1[nH]c(-c2ccc(-c3nnn[nH]3)cc2)ccc1O`, the half-inhibitory concentration (IC50) in the test with MDCK was over 100 µM; in test [1] it was 0.085 µM; with HEK293, at least 28 µM.
As to `O=c1[nH]c(-c2ccccc2)c(-c2ccccc2)cc1O`, the IC50 with MDCK is over 100 µM; in test [1] it was 0.047 µM; in the test on HEK293, at least 28 µM.
On to `O=c1[nH]c(-c2ccc(F)cc2)c(-c2ccc(F)cc2)cc1O`, for which the IC50 in the test with MDCK and in the test on HEK293 was over 100 µM each time.
`N#Cc1ccc(-c2cc(O)c(=O)[nH]c2-c2ccc(C#N)cc2)cc1`: the IC50 in the test with MDCK is 40 µM; in test [1], 0.103 µM; in the test on HEK293, at least 28 µM.
For `O=c1[nH]c(-c2ccc(-c3nnn[nH]3)cc2)c(-c2ccc(-c3nnn[nH]3)cc2)cc1O` the same measures were over 100 µM, 0.285 µM and over 100 µM.
In the case of `O=c1[nH]ccc(-c2ccccc2)c1O`, the results for the IC50 (with MDCK; in test [1]; in the test on HEK293) were over 100 µM, 35 µM and over 100 µM, respectively.
